In ChEMBL document CHEMBL1127406 (J Med Chem, 1994):

Tests used:
[1] = target: Mu-type opioid receptor (Cavia porcellus, UniProt P97266); assay: Binding affinity at mu opioid receptor in guinea pig brain by [3H]DAMGO displacement.
Procedure, shortened: (§1)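 Adult male guinea pig whole-brain membranes in 50 mM Tris-HCl pH 7.4, preincubated 25 °C 30 min to strip endogenous peptides. Buffer contains BSA and peptidase inhibitors. Tritiated ligand at 0.75 nM (delta), 1.0 nM (mu) or 1.5 nM (kappa). Ten concentrations over 800-fold range, in duplicate. Nonspecific binding with 10 µM naltrexone. Incubated 25 °C 3 h, filtered, counted; nonlinear least-squares fit.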

[2] = target: Kappa-type opioid receptor (Cavia porcellus, UniProt P41144); assay: Binding affinity at kappa opioid receptor in guinea pig brain by [3H]U-69593 displacement.
Procedure, shortened: as §1, with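 “inhibitors.” for “inhibitors. Tritiated ligand at 0.75 nM (delta), 1.0 nM (mu) or 1.5 nM (kappa).”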

[3] = species: Cavia porcellus; assay: Inhibition of electrically induced smooth muscle contraction in guinea pig ileum.; format: functional
Procedure, shortened: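 Longitudinal muscle-myenteric plexus strips from ileum of male Hartley guinea pigs (250-500 g), held in 37 °C oxygenated Krebs buffer, 1 g tension. Transmural stimulation at 0.1 Hz, 0.4-ms supramaximal pulses; no peptidase inhibitors. Cumulative agonist doses, 3 min each; % inhibition of contraction height. μ-selectivity checked with 1000 nM CTAP. IC50 from Hill-equation fit, mean of two to four tissues.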

Kappa-type opioid receptor, sequence (P41144 whole entry): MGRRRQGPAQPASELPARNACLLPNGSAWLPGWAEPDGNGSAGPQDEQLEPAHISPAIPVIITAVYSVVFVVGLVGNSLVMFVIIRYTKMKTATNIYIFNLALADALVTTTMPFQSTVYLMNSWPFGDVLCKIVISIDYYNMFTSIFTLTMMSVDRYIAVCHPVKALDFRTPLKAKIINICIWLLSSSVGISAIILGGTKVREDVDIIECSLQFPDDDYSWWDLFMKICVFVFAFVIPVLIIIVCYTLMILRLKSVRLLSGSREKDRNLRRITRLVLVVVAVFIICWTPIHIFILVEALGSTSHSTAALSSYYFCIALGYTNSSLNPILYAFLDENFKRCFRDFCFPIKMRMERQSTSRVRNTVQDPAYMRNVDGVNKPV
Mu-type opioid receptor, sequence (P97266 whole entry): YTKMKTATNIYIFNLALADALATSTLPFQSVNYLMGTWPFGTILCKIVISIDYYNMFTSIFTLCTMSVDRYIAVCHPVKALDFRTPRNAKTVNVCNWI

For `CC[C@H](C)[C@@H]1NC(=O)[C@H](CCCN=C(N)N)NC(=O)[C@H](CCCN=C(N)N)NC(=O)[C@H](NC(=O)[C@H](Cc2ccccc2)NC(=O)CNC(=O)CNC(=O)[C@@H](N)Cc2ccc(O)cc2)C(C)(C)SSC(C)(C)[C@@H](C(N)=O)NC(=O)[C@@H]2CCCN2C(=O)[C@H](CCCN=C(N)N)NC1=O`, the IC50 [1] was 224 nM and the IC50 [2] was 26.1 nM.

Molecule `CC[C@H](C)[C@@H]1NC(=O)[C@H](CCCN=C(N)N)NC(=O)[C@H](CCCN=C(N)N)NC(=O)[C@@H](NC(=O)[C@H](Cc2ccccc2)NC(=O)CNC(=O)CNC(=O)[C@@H](N)Cc2ccc(O)cc2)CSSC(C)(C)[C@H](C(N)=O)NC(=O)[C@@H]2CCCN2C(=O)[C@H](CCCN=C(N)N)NC1=O` has an IC50 [1] of 17 nM and an IC50 [2] of 1 nM.

For `CC[C@H](C)[C@@H]1NC(=O)[C@H](CCCN=C(N)N)NC(=O)[C@H](CCCN=C(N)N)NC(=O)[C@H](NC(=O)[C@H](Cc2ccccc2)NC(=O)CNC(=O)CNC(=O)[C@@H](N)Cc2ccc(O)cc2)C(C)(C)SSC[C@@H](C(N)=O)NC(=O)[C@@H]2CCCN2C(=O)[C@H](CCCN=C(N)N)NC1=O`, the IC50 [1] was 87.1 nM and the IC50 [2] was 87.1 nM.

`CC[C@H](C)[C@@H]1NC(=O)[C@H](CCCN=C(N)N)NC(=O)[C@H](CCCN=C(N)N)NC(=O)[C@H](NC(=O)[C@H](Cc2ccccc2)NC(=O)CNC(=O)CNC(=O)[C@@H](N)Cc2ccc(O)cc2)C(C)(C)SSC(C)(C)[C@H](C(N)=O)NC(=O)[C@@H]2CCCN2C(=O)[C@H](CCCN=C(N)N)NC1=O` showed an IC50 [1] of 563 nM and an IC50 [2] of 70.5 nM.

With `CC[C@H](C)[C@H](NC(=O)[C@H](CCCN=C(N)N)NC(=O)[C@H](CCCN=C(N)N)NC(=O)[C@@H](CC(C)C)NC(=O)[C@H](Cc1ccccc1)NC(=O)CNC(=O)CNC(=O)[C@@H](N)Cc1ccc(O)cc1)C(=O)N[C@@H](CCCN=C(N)N)C(=O)N1CCC[C@H]1C(=O)N[C@@H](CCCCN)C(N)=O` the IC50 [3] was 94 nM.

Molecule `CC[C@H](C)[C@@H]1NC(=O)[C@H](CCCN=C(N)N)NC(=O)[C@H](CCCN=C(N)N)NC(=O)[C@H](NC(=O)[C@H](Cc2ccccc2)NC(=O)CNC(=O)CNC(=O)[C@@H](N)Cc2ccc(O)cc2)C(C)(C)SSC[C@H](C(N)=O)NC(=O)[C@@H]2CCCN2C(=O)[C@H](CCCN=C(N)N)NC1=O` has an IC50 [1] of 51.1 nM and an IC50 [2] of 18 nM.

Molecule `CC[C@H](C)[C@@H]1NC(=O)[C@H](CCCN=C(N)N)NC(=O)[C@H](CCCN=C(N)N)NC(=O)[C@H](NC(=O)[C@H](Cc2ccccc2)NC(=O)CNC(=O)CNC(=O)[C@@H](N)Cc2ccc(O)cc2)CSSC(C)(C)[C@H](C(N)=O)NC(=O)[C@@H]2CCCN2C(=O)[C@H](CCCN=C(N)N)NC1=O` has an IC50 [1] of 108 nM and an IC50 [2] of 100 nM.

With `CC[C@H](C)[C@H](NC(=O)[C@H](CCCN=C(N)N)NC(=O)[C@H](CCCN=C(N)N)NC(=O)[C@H](CC(C)C)NC(=O)[C@H](Cc1ccccc1)NC(=O)CNC(=O)CNC(=O)[C@@H](N)Cc1ccc(O)cc1)C(=O)N[C@@H](CCCN=C(N)N)C(=O)N1CCC[C@H]1C(=O)NC(CCCCN)C(N)=O` (stereo in doubt) the IC50 [1] was 9.9 nM and the IC50 [3] was 1.07 nM.

`CC[C@H](C)[C@H](NC(=O)[C@H](CCCN=C(N)N)NC(=O)[C@H](CCCN=C(N)N)NC(=O)C(CC(C)C)NC(=O)[C@H](Cc1ccccc1)NC(=O)CNC(=O)CNC(=O)[C@@H](N)Cc1ccc(O)cc1)C(=O)N[C@@H](CCCN=C(N)N)C(=O)N1CCC[C@H]1C(=O)N[C@H](CCCCN)C(N)=O` (stereo in doubt) was tested, and the IC50 [1] was 5.2 nM and the IC50 [3] was 0.3 nM.
